As usually defined, the CC50 is the concentration at which the toxic effect on the cells reaches its halfway point. As a reminder, the IC50 is the concentration that gives 50% inhibition. As a reminder, the IC90 is the point of the concentration-response curve where the effect stands at 90%.

A short description of data set [1]: Cytotoxicity against African green monkey Vero cells assessed as reduction in cell viability by measuring ATP level after 72 hrs by Celltiter-Glo assay. The settings on record: chlorocebus sabaeus. It is filed as cell-based. In short, it runs like this: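 Vero cells seeded at 1.5 × 10⁴ cells/well, exposed 24 h later to 1.95–500 µM compound for 72 h at 37 °C. Viability read as ATP luminescence (CellTiter-Glo). DMSO ≤1% as control. CC50 from linear regression; at least three independent assays in duplicate.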
On the technique in general: In ATP-based viability assays light output follows the ATP content of the culture.

Data set [2] relates to Trypanosoma cruzi. Put plainly: Trypanocidal activity against Trypanosoma cruzi Y strain bloodstream trypomastigotes isolated from infected Swiss webster mouse cardiac cells assessed as reduction in parasite viability after 24 hrs by Celltiter-Glo assay. The format is functional, organism-based. The essentials:
(§1)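 Trypomastigotes at 1 × 10⁶ parasites/well treated 24 h at 37 °C with 0.41–100 µM compound. Y strain viability read by ATP luminescence (CellTiter-Glo); Dm28c-Luc viability read by luciferase activity. IC50/IC90 by linear regression. Benznidazole positive and DMSO ≤1% negative controls.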

The test system of data set [3] is Trypanosoma cruzi. Put plainly: Trypanocidal activity against luciferase expressing Trypanosoma cruzi Dm28c trypomastigotes isolated from infected Vero cells assessed as reduction in parasite viability after 24 hrs by luciferase-luminescence assay. It is filed as functional, organism-based. In short, it runs like this: as §1
Data set [4] in a line: Selectivity index, ratio of CC50 for African green monkey Vero cells to IC50 for Trypanosoma cruzi Y strain bloodstream trypomastigotes isolated from infected Swiss webster mouse cardiac cells. It is filed as toxicity. The settings on record: read-out: Ratio CC50/IC50.
A short description of data set [5]: Selectivity index, ratio of CC50 for African green monkey Vero cells to IC50 for luciferase expressing Trypanosoma cruzi Dm28c trypomastigotes isolated from infected Vero cells. It is filed as toxicity. The settings on record: read-out: Ratio CC50/IC50.
Data set [6] deals with Trypanosoma cruzi. Put plainly: Trypanocidal activity against intracellular amastigote stage of luciferase expressing Trypanosoma cruzi Dm28c infected in Vero cells assessed as reduction in parasite viability after 72 hrs in presence of luciferin by luciferase luminescence analysis.
Data set [7] has as its target T1, Cruzipain (Trypanosoma cruzi, UniProt P25779). Briefly: Irreversible inhibition of Trypanosoma cruzi cruzipain.
The nature of data set [8]: Selectivity index, ratio of CC50 for African green monkey Vero cells to IC50 for intracellular amastigote stage of luciferase expressing Trypanosoma cruzi Dm28c infected in Vero cells. To be noted: read-out: Ratio CC50/IC50. The format is toxicity, cell-based.
Data set [9] can be described thus: Cytotoxicity against mouse cardiomyocytes infected with intracellular amastigote stage of Trypanosoma cruzi Y strain assessed as reduction in cardiomyocyte viability after 72 hrs by Celltiter-Glo assay. It is filed as cell-based, Cardiac Muscle Cell. The essentials:
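Primary heart muscle cells from 18-day mouse fetuses, dissociated with trypsin/collagenase II, grown in DMEM with 7% FBS, 2% chicken embryo extract, 1 mM L-glutamine, antibiotics, 37 °C, 5% CO₂. Plated at 5 × 10⁴ cells/well and treated 72 h. Viability read by ATP luminescence. CC50 from linear regression; DMSO ≤1% control; at least three independent assays in duplicate.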

The nature of data set [10]: Selectivity index, ratio of CC50 for mouse cardiomyocyte infected with intracellular amastigote stage of Trypanosoma cruzi Y strain to IC50 for amastigote stage of Trypanosoma cruzi Y strain. It is filed as toxicity, cell-based. The settings on record: read-out: Ratio CC50/IC50.
For data set [11], the system named is Trypanosoma cruzi. Briefly: Potency index, ratio of compound IC90 to benznidazole IC90 for Trypanocidal activity against intracellular amastigote stage of luciferase expressing Trypanosoma cruzi Dm28c infected in Vero cells. It is filed as functional.
Data set [12] deals with T1, Cruzipain. Briefly: Inhibition of Trypanosoma cruzi cruzipain assessed as reduction in enzymatic activity using Z-FR-AMC fluorogenic peptide substrate incubated for 45 mins by spectrophotometry analysis. The essentials:
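Soluble trypomastigote protein extract (lysis in Tris pH 8.0/NaCl/glycerol/Triton X-100, 25,000 g supernatant) used as enzyme source. Incubated with 30 µM Z-FR-AMC in 10 mM sodium acetate pH 5.0 with 1 mM DTT, co-incubated with inhibitor concentrations, 45 min at 37 °C. AMC release read by fluorescence. Substrate self-degradation and DMSO ≤1% controls.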

In data set [13] the target is Cruzipain (Trypanosoma cruzi) (UniProt P25779). Briefly: Potency index, ratio of compound IC50 to E-64 IC50 for inhibition of Trypanosoma cruzi cruzipain.
Sequence of Cruzipain (Trypanosoma cruzi) (P25779 123-467 limits assumed): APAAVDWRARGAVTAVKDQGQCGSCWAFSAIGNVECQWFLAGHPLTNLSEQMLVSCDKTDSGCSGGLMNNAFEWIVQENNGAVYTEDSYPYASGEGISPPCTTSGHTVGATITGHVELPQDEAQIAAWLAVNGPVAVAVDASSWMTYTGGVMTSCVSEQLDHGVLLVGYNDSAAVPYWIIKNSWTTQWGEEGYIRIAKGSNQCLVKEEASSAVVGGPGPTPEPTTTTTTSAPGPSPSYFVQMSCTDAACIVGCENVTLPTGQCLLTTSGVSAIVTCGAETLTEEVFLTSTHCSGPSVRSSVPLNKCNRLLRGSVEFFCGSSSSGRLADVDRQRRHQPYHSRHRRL
Data set [14] relates to Trypanosoma cruzi. Put plainly: Trypanocidal activity against intracellular amastigote stage of Trypanosoma cruzi Y strain infected in Swiss webster cardiac cells assessed as reduction in parasite viability.

T1 sequence (P25779 whole entry): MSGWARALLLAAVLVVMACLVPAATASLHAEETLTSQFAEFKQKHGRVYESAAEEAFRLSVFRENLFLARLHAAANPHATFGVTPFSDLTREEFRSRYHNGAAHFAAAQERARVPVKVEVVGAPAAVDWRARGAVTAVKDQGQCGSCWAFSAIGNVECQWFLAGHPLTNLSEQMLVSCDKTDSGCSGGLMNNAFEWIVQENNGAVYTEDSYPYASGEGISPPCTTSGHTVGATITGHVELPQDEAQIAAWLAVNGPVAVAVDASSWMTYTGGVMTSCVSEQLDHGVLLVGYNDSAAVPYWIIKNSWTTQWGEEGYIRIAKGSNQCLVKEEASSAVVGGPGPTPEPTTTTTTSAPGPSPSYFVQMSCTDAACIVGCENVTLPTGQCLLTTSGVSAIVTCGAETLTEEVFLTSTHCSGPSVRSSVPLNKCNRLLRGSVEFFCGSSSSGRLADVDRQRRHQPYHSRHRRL

Turning to `Nc1c(C2=NCCN2)cnn1-c1ccc(Cl)cc1`, the CC50 at 72 h in [1] was > 500 µM. The IC50 was 84.2 µM in data set [2], 78.9 µM in data set [3] and > 100 µM in [6]. Moreover, the IC90 in data set [2], in [3] and in [6] was > 100 µM in each case. Besides, the selectivity ratio is > 5.9 in data set [4] and > 6.3 in data set [5].
`CC(C)C[C@H](NC(=O)[C@@H]1O[C@H]1C(=O)O)C(=O)NCCCCN=C(N)N`: in data set [7], half-maximal inhibition (IC50) was put at 3 µM.
Regarding `Nc1c(C2=NCCCN2)cnn1-c1ccc(Cl)c(Cl)c1`, in data set [1], the CC50 at 72 h is > 500 µM. For the same compound, the IC50 in data set [2], in data set [3] and in data set [6] was > 100 µM each time. For the same compound, the IC90 in data set [2], in data set [3] and in data set [6] was > 100 µM throughout.
On to `Nc1c(C2=NCCCN2)cnn1-c1cccc(Cl)c1`, for which the 50% cytotoxic concentration (CC50) at 72 h in data set [1] was > 500 µM. The IC50 in data set [2], in data set [3] and in [6] was > 100 µM each time. The IC90 in data set [2], in [3] and in data set [6] was > 100 µM in each case.
Consider `Nc1c(C2=NCCN2)cnn1-c1cccc(Cl)c1`, for which, in data set [1], the 50% cytotoxic concentration (CC50) at 72 h was > 500 µM. Further, the half-inhibitory concentration (IC50) in [2] was 31.3 µM; in [3] it was 53.3 µM; in [6], 20.6 µM. Moreover, the results for the IC90 in data set [2], in data set [3] and in data set [6] were > 100 µM, 81.1 µM and 55 µM, respectively. Moreover, the selectivity ratio in data set [4] was > 15.9; in data set [5] it was 9.4; in [8], > 24.3.
On to `Nc1c(C2=NCCCN2)cnn1-c1ccc(Br)cc1`, for which the CC50 at 72 h in data set [1] is > 500 µM. The IC50 in data set [2], in data set [3] and in data set [6] was > 100 µM throughout. The IC90 in data set [2], in [3] and in data set [6] was > 100 µM in each case.
With `Nc1c(C2=NCCN2)cnn1-c1ccccc1`, the CC50 at 72 h in data set [1] is > 500 µM. The IC50 in data set [2] was > 100 µM; in [3], > 100 µM; in data set [6] it was 84.2 µM. The IC90 in data set [2], in [3] and in [6] was > 100 µM each time. Moreover, the selectivity ratio in data set [8] was > 5.9.
Turning to `COc1ccc(-n2ncc(C3=NCCN3)c2N)cc1`, the CC50 at 72 h in [1] was > 500 µM. The results for the IC50 in data set [2], in data set [3] and in data set [6] were > 100 µM, > 100 µM and 63.4 µM, respectively. Besides, the IC90 in data set [2], in data set [3] and in data set [6] was > 100 µM each time. The selectivity ratio in data set [8] is > 7.9.
Consider `Nc1c(C2=NCCN2)cnn1-c1cccc(Br)c1`, for which the CC50 at 72 h in [1] came to 352 µM. For the same compound, the IC50 was 27.7 µM in data set [2], > 100 µM in data set [3] and 67.4 µM in data set [6]. Also, the IC90 in data set [2], in data set [3] and in data set [6] was > 100 µM in each case. Moreover, the results for the selectivity ratio in data set [4] and in [8] were 12.7 and 5.2, respectively.
Turning to `Nc1c(C2=NCCCN2)cnn1-c1ccc(Cl)cc1`, in data set [1], the CC50 at 72 h is > 500 µM. The IC50 in [2], in data set [3] and in data set [6] was > 100 µM throughout. In addition, the IC90 in data set [2], in data set [3] and in data set [6] was > 100 µM in each case.
For `Nc1c(C2=NCCCN2)cnn1-c1cccc(Br)c1`, in data set [1], the CC50 at 72 h was > 500 µM. The half-maximal inhibitory concentration (IC50) in data set [2], in data set [3] and in [6] was > 100 µM each time. Besides, the IC90 in data set [2], in data set [3] and in [6] was > 100 µM throughout.
As to `Nc1c(C2=NCCCN2)cnn1-c1ccccc1`, the cytotoxic concentration (CC50) at 72 h in [1] is > 500 µM. For the same compound, the IC50 in [2], in [3] and in [6] was > 100 µM each time. Also, the IC90 in data set [2], in [3] and in [6] was > 100 µM throughout.
For `Nc1c(C2=NCCN2)cnn1-c1cc(Cl)cc(Cl)c1`, the 50% cytotoxic concentration (CC50) at 72 h in [1] worked out at 257 µM; in data set [9] it was 379 µM. Besides, the IC50 in data set [2] was determined as 30.9 µM; in data set [3], 9.5 µM; in [12] it was 24 µM; in [14], 12.5 µM; in [6] it was 16.5 µM. The IC90 is > 100 µM in data set [2], 28.9 µM in data set [3] and 29.9 µM in data set [6]. Further, the selectivity ratio in data set [4] amounted to 8.3; in data set [5], 27.1; in data set [8], 15.6; in [10], 30.3. The Ratio in [11] is on record as 4.4. Besides, the Ratio IC50 in data set [13] was 8.
Consider `Nc1c(C2=NCCCN2)cnn1-c1cc(Cl)cc(Cl)c1`, for which, in [1], the CC50 at 72 h is > 500 µM. For the same compound, the IC50 in data set [2], in [3] and in [6] was > 100 µM in each case. Further, the 90% effect concentration (IC90) in [2], in [3] and in data set [6] was > 100 µM throughout.
Regarding `Nc1c(C2=NCCN2)cnn1-c1ccc(F)cc1`, the CC50 at 72 h in [1] was > 500 µM. The IC50 in data set [2], in data set [3] and in [6] was > 100 µM in each case. For the same compound, the IC90 in [2], in [3] and in data set [6] was > 100 µM in each case.
Take `Nc1c(C2=NCCN2)cnn1-c1ccc(Cl)c(Cl)c1`: the cytotoxic concentration (CC50) at 72 h turned out to be 244 µM in data set [1] and 412 µM in [9]. Further, the concentration for half-maximal inhibition (IC50) was determined as 28.3 µM in data set [2]; 10.5 µM in data set [3]; 180 µM in data set [12]; 12.7 µM in [14]; 13.6 µM in data set [6]. Besides, the IC90 is > 100 µM in data set [2], 29 µM in data set [3] and 30.5 µM in data set [6]. For the same compound, the selectivity ratio amounted to 8.6 in data set [4], 23.3 in data set [5], 17.9 in data set [8] and 32.4 in data set [10]. In addition, in [11], the Ratio was determined as 4.4. For the same compound, the Ratio IC50 in data set [13] stood at 60.
Take `O=C(Cn1ccnc1[N+](=O)[O-])NCc1ccccc1` [BENZNIDAZOLE]: the CC50 at 72 h in data set [1] and in [9] was > 500 µM each time. Also, the IC50 in data set [2] stood at 23.3 µM; in data set [3], 19.1 µM; in data set [14] it was 0.9 µM; in data set [6] it was 1.9 µM. The IC90 in data set [2] is > 100 µM; in data set [3], 94.1 µM; in data set [6], 6.9 µM. Also, the selectivity ratio in [4] is > 21.4; in [5], > 26.3; in [8], > 263; in data set [10], > 555.
As to `Nc1c(C2=NCCCN2)cnn1-c1ccc(F)cc1`, the CC50 at 72 h in data set [1] is > 500 µM. For the same compound, the IC50 in data set [2], in [3] and in data set [6] was > 100 µM in each case. For the same compound, the IC90 in data set [2], in data set [3] and in data set [6] was > 100 µM throughout.
As for `Nc1c(C2=NCCN2)cnn1-c1ccc(Br)cc1`, in data set [1], the CC50 at 72 h was > 500 µM. Also, the values for the IC50 in data set [2], in data set [3] and in data set [6] were 52.3 µM, > 100 µM and 84.2 µM, respectively. The 90% effect concentration (IC90) in data set [2], in [3] and in data set [6] was > 100 µM throughout. Also, the selectivity ratio in [4] is > 9.5; in data set [8], > 5.9.
On to `COc1ccc(-n2ncc(C3=NCCCN3)c2N)cc1`, for which the CC50 at 72 h in data set [1] was > 500 µM. Moreover, the IC50 in data set [2], in [3] and in [6] was > 100 µM throughout. Moreover, the IC90 in data set [2], in data set [3] and in data set [6] was > 100 µM throughout.

Values taken from ChEMBL document CHEMBL4359893, “Synthesis, structure-activity relationship and trypanocidal activity of pyrazole-imidazoline and new pyrazole-tetrahydropyrimidine hybrids as promising chemotherapeutic agents for Chagas disease” (Eur J Med Chem, 2019).
